# Published values of several laboratories.
# Target: Cytoplasmic tyrosine-protein kinase BMX (BMX, Homo sapiens, UniProt P51813)
# One construct used (P51813 1-675): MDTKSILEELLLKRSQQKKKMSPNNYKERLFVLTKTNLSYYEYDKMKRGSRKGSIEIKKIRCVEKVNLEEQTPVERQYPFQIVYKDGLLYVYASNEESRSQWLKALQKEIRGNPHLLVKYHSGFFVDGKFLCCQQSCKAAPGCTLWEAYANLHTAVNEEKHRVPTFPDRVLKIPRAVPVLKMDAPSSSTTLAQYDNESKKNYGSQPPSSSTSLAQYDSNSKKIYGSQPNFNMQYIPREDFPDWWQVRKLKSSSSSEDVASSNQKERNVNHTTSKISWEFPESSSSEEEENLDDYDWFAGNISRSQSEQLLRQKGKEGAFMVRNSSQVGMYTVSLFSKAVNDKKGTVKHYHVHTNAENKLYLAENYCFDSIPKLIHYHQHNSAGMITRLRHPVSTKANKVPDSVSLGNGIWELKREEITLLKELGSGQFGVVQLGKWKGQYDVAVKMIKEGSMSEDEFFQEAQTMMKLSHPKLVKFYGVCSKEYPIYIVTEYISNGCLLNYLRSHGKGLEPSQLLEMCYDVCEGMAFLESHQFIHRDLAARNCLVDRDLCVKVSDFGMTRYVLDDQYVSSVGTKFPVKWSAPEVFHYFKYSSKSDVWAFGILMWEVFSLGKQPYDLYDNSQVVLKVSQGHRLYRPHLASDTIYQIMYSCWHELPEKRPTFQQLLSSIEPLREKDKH
Structure (SMILES),assay,setting,endpoint,value
COc1cc2nccc(Oc3ccc(NC(=S)NC(=O)c4ccccc4C)cc3)c2cc1OC,"enzyme activity, inhibitor",0.5 µM,remaining activity,30.6%
Cc1nc(N2CC[C@@H](O)C2)ncc1-c1cc(C(F)(F)F)cc2[nH]ncc12,"cell-free assay, competition with immobilised ligand",1 µM,remaining binding,100%
Cn1c2c(c3ccc(Cl)c(Cl)c31)C(C#N)C1(CCCCC1)NC2=O (racemic),"thermal stability, DSF",10 µM,ΔTm,0.1 °C
Cc1nccc(COC(=O)N2C[C@@H]3[C@@H](CNC(=O)c4ccc5[nH]nnc5c4)[C@@H]3C2)n1,"cell-free assay, competition with immobilised ligand",1 µM,remaining binding,88%
CNc1cccc2cc(C(=O)Nc3ccc(C(=O)O)cc3)c(=O)[nH]c12,"enzyme activity, inhibitor",10 µM,inhibition,9.1%
CC1=C(C#N)[C@@H](c2ccc3[nH]nc(C)c3c2)C(C#N)=C(c2ccc(Cl)cc2)N1,"cell-free assay, competition with immobilised ligand",1 µM,remaining binding,100%
O=C1NC(=O)c2cc(Nc3ccc(F)cc3)c(Nc3ccc(F)cc3)cc21,cell-free assay,0.5 µM,remaining signal,95.3%
CS(=O)(=O)c1cc(C2(NC(=O)c3cncc4c3cnn4-c3ccc(F)cc3)CC2)ccn1,"cell-free assay, competition with immobilised ligand",1 µM,remaining binding,100%
Nc1[nH]nc2nnc(-c3c(-c4ccccc4)nn4ccccc34)cc12,"enzyme activity, inhibitor",0.5 µM,remaining activity,84.4%
Cn1c2c(c3ccc(Cl)c(Cl)c31)C(C#N)C1(CCCC1)NC2=O (stereo not drawn),"thermal stability, DSF",10 µM,ΔTm,0 °C
c1ccc(N2CCN(Cc3nc4ccccc4[nH]3)CC2)nc1,"cell-free assay, competition with immobilised ligand",1 µM,remaining binding,100%
Cn1cncc1C1=CN(c2ncnc3[nH]cnc23)CCS1,"enzyme activity, inhibitor, radiometric",50 nM,inhibition,13.9%
CN(C)C1CCN(CC#Cc2nn(C3CCCC3)c3nc(NCc4ccccc4)ncc23)C1 (stereo not drawn),"enzyme activity, inhibitor, FRET",0.1 µM,inhibition,11%
c1nc2c(Nc3ccc4c(c3)OCCO4)nc(Nc3ccc4c(c3)OCCO4)nc2[nH]1,"enzyme activity, inhibitor",10 µM,activity vs control,9.7%
CNC(=O)c1cc(Oc2ccc(NC(=O)Nc3ccc(Cl)c(C(F)(F)F)c3)cc2)ccn1,"enzyme activity, inhibitor",10 µM,inhibition,9%
CCOC(=O)c1cc2cc(-c3cc(C(=O)NCc4ccc(C(=O)O)cc4)nn3C)ccc2[nH]1,"cell-free assay, competition with immobilised ligand",0.1 µM,remaining binding,82%
CC(C)[C@H](CO)Nc1nc(Nc2cc(N)cc(Cl)c2)c2ncn(C(C)C)c2n1,"enzyme activity, inhibitor",0.5 µM,remaining activity,81.9%
CCCS(=O)(=O)Nc1ccc(F)c(C(=O)c2c[nH]c3ncc(-c4ccc(Cl)cc4)cc23)c1F,"enzyme activity, inhibitor",1 µM,inhibition,< 20%
Fc1ccc(-c2nc3n(c2-c2ccncc2)CCS3)cc1,"enzyme activity, inhibitor",0.5 µM,remaining activity,104%
Cn1c2c(c3ccccc31)C(C#N)C(C)(C)NC2=O (stereo not drawn),"thermal stability, DSF",10 µM,ΔTm,-0.4 °C
COc1cc2c(N3CCN(C(=O)Nc4ccc(OC(C)C)cc4)CC3)ncnc2cc1OCCCN1CCCCC1,cell-free assay,0.5 µM,remaining signal,109%
Cc1ccc(C(=O)NCc2ccsc2)cc1C#Cc1cn(C(C)C)c2ncnc(N)c12,"enzyme activity, inhibitor",1 µM,activity vs control,2%
Cn1c2c(c3ccc(Cl)c(Cl)c31)C(C#N)C1(CCNCC1)NC2=O (racemic),"thermal stability, DSF",10 µM,ΔTm,-0.3 °C
COc1cc2ncnc(Nc3ccc(Oc4ccccc4)cc3C)c2cc1OC,"enzyme activity, inhibitor",1 µM,inhibition,35%
O=C1Nc2ccc(Cl)cc2C1=Cc1cc(Cl)c(O)c(Cl)c1,cell-free assay,0.5 µM,remaining signal,94.8%
O=C(Nc1cnn(-c2csc(C(=O)NC3COC3)c2)c1)Nc1ccccc1Cl,"enzyme activity, inhibitor",5 µM,remaining activity,106%
O=c1cc(-c2cccc3c2Sc2ccccc2S3)oc(N2CCOCC2)c1,"enzyme activity, inhibitor",0.5 µM,remaining activity,112%
N#CC1c2c([nH]c3c(Cl)c(Cl)ccc23)C(=O)NC12CCCCC2 (racemic),"thermal stability, DSF",10 µM,ΔTm,-0.1 °C
Cc1ccc(Nc2nccc(N(C)c3ccc4c(C)n(C)nc4c3)n2)cc1S(N)(=O)=O,"enzyme activity, inhibitor",10 µM,inhibition,70%
CC(=O)C1=C(C)N(c2cccc(C(F)(F)F)c2)C(=O)N[C@@H]1c1ccc(C#N)nc1,"cell-free assay, competition with immobilised ligand",1 µM,remaining binding,97.4%
Cc1ccc(NC(=O)c2ccc(C)c(C(F)(F)F)c2)cc1C#Cc1nn(C2CCC(O)CC2)c2ncnc(N)c12 (stereo not drawn),cell-free assay,10 µM,remaining signal,-1%
Nc1c(C(=O)NCc2ccc(C(=O)NCCCC3CCCCC3)cc2)cnn1-c1ccccc1,"cell-free assay, competition with immobilised ligand",0.1 µM,remaining binding,100%
CCN(CC)CCNC(=O)c1c(C)[nH]c(/C=C2\C(=O)Nc3ccc(F)cc32)c1C,"enzyme activity, inhibitor",0.3 µM,inhibition,-1%
